Series [1] can be described thus: Partition coefficient (logP). Format: physicochemical. The conditions noted are these: octanol/water; read-out: logP.
Series [2] concerns Plasmodium falciparum. The series can be described thus: Concentration required to reduce chloroquine IC50 by 50%. Type of series: functional, organism-based. The conditions noted are these: Plasmodium falciparum. In outline: (§1)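 Synergy isotopic microtest on sorbitol-synchronized W2 (Indochina) and 3D7 in RPMI 1640 with 10% human serum, HEPES/NaHCO3, parasitemia 0.5%, hematocrit 1.5%. CQ was combined with subinhibitory fixed DEEA concentrations, and 3H-hypoxanthine was added for 48 h at 37 °C under 10% O2/6% CO2/84% N2. Reversal IC50 is the DEEA concentration halving CQ IC50, found by nonlinear regression of log-dose/IC50.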

The subject of series [3] is Plasmodium falciparum. The series can be described thus: In vitro inhibitory activity against multidrug-resistant Plasmodium falciparum W2 Indochina. The conditions noted are these: Plasmodium falciparum. Format: functional, organism-based. In outline: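 Clone W2 (Indochina), sorbitol-synchronized, was grown in RPMI 1640 with 10% human serum, 25 mM HEPES and 25 mM NaHCO3, at final parasitemia 0.5% and hematocrit 1.5%. The drug was present for 48 h at 37 °C under 10% O2/6% CO2/84% N2. Growth was read as 3H-hypoxanthine uptake (1 μCi/well). IC50 came from nonlinear regression of log-dose/response as the geometric mean with 95% CI.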

Series [4] can be described thus: In vitro hemolytic concentration on uninfected erythrocytes. Type of series: functional, Homo sapiens. In outline:
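Washed A+ human erythrocytes were held at 1.5% hematocrit in RPMI 1640 with 10% human serum, 25 mM HEPES and 25 mM NaHCO3. Drug (2 mM to 1 μM final, triplicate) was added for 42 h at 37 °C under 10% O2/6% CO2. Released hemoglobin in supernatant was measured with TMB/H2O2 at 455 nm. HC50 is relative to 5% saponin lysis, by nonlinear regression.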

The nature of series [5]: Cytotoxicity against Chinese hamster ovary cells. Type of series: cell-based, Cricetulus griseus. In outline: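 Cells were then exposed to graded drug concentrations for 48 h at 37 °C, 5% CO2. MTT (1 mg/mL in PBS) was added for 3 h, and formazan was dissolved in DMSO and read at 570/630 nm. IC50 came from nonlinear regression versus drug-free wells.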
Series [6] has as its system Plasmodium falciparum. Kind of series: Percent reversal against Plasmodium falciparum W2 at 1 uM DEEA. Format: functional.
A short description of series [7]: Partition coefficient (logD7.0). Format: physicochemical. The conditions noted are these: octanol/water, pH 7; read-out: logD.
Series [8] relates to Plasmodium falciparum. The series can be described thus: Accumulation coefficient of chloroquine at 1 uM-10 uM of DEEA against Plasmodium falciparum W2. Type of series: functional. In outline:
(§2)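 W2 infected erythrocytes were suspended in RPMI 1640 with 25 mM HEPES and 25 mM NaHCO3 (2% parasitemia, 2% hematocrit). They were mixed over silicone oil with buffer holding [3H]CQ (26 Ci/mmol) plus DEEA at 1 or 10 μM. Incubation was 1 h at 37 °C under 10% O2/6% CO2/84% N2, followed by 1 min centrifugation. Ratio = parasite [3H]CQ (infected minus uninfected cells) / same-volume buffer.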

Series [9] in a line: Dissociation constant (pKa). Format: physicochemical.
The test system of series [10] is Plasmodium falciparum. The series can be described thus: Accumulation coefficient of chloroquine at 1 uM-10 uM of DEEA against Plasmodium falciparum W2; Range is from 50-66. Format: functional. A digest of the protocol:
as §2

The subject of series [11] is Plasmodium falciparum. The series can be described thus: Accumulation coefficient of chloroquine at 1 uM-10 uM of DEEA against Plasmodium falciparum W2;Range is from 16-25. Format: functional. In outline:
as §2

Series [12] concerns Plasmodium falciparum. Kind of series: Accumulation coefficient of chloroquine at 1 uM-10 uM of DEEA against Plasmodium falciparum W2; Range is from 23-30. Format: functional.
Series [13] concerns Plasmodium falciparum. The series can be described thus: Concentration required to reduce chloroquine IC50 by 50%; Antagonist. Format: functional, organism-based. A digest of the protocol:
as §1

For series [14], the system named is Plasmodium falciparum. Kind of series: Accumulation coefficient of chloroquine at 1 uM-10 uM of DEEA against Plasmodium falciparum W2; Range is from 22-29. Format: functional. A digest of the protocol:
as §2

The structures appear in SMILES notation.

Turning to `O=C(NCc1ccccc1)C1=CC2c3ccccc3C1c1ccccc12`, the lipophilicity (logP) – broadly, the decadic logarithm of the partition coefficient of the neutral form, usually between octanol and water – in [1] is 4.41. Moreover, the half-maximal inhibitory concentration (IC50) (in general, the concentration needed to halve the response being measured) in the series on Plasmodium falciparum [2] came to 23 µM; in the series on Plasmodium falciparum [3], 50 µM. Also, the 50% haemolytic concentration (HC50) (in general, the concentration that lyses half of the red blood cells) in [4] is over 2000 µM. In addition, in series [5], the Cytotoxicity was over 2000 µM. Further, in the series on Plasmodium falciparum [6], the Reversal is on record as 0%. Also, the logD (commonly lipophilicity at a set pH, counting ionised and neutral species) in series [7] came to 4.41. The Accumulation coefficient with Plasmodium falciparum [8] came to 46.

With `CC1C2c3ccccc3C(c3ccccc32)C1C[N+](C)(C)C.[I-]` (configuration not stated), the logP in series [1] came out at 1.32. The values for the 50% inhibitory concentration (IC50) with Plasmodium falciparum [2] and with Plasmodium falciparum [3] were 3.5 µM and 16 µM, respectively. Also, the HC50 in series [4] is over 2000 µM. Besides, the Cytotoxicity in series [5] is over 2000 µM. In addition, the Reversal in the series on Plasmodium falciparum [6] stood at 37%. The logD in series [7] is 1.32. Moreover, the Accumulation coefficient in the series with Plasmodium falciparum [8] turned out to be 192.

`CNCC1CC2c3ccccc3C1c1ccccc12` (configuration not stated): the log partition coefficient (logP) in series [1] was 3.66. The IC50 with Plasmodium falciparum [2] was 0.3 µM; with Plasmodium falciparum [3], 8 µM. In addition, the concentration for 50% haemolysis (HC50) in series [4] was determined as 1090 µM. The Cytotoxicity in series [5] was found to be 515 µM. Besides, the Reversal with Plasmodium falciparum [6] is on record as 80%. The logD in series [7] worked out at 0.63. Besides, the Accumulation coefficient with Plasmodium falciparum [8] is recorded as 210. In addition, the pKa (in general, the pH at which an ionisable group is half protonated) in [9] was found to be 10.2.

As for `CN(C)CC1C2c3ccccc3C(c3ccccc32)C1COC(=O)N(C)C` (configuration not stated), in the series with Plasmodium falciparum [10], the Accumulation coefficient was determined as 66. The logP in series [1] was determined as 2.99. Moreover, the 50% inhibitory concentration (IC50) in the series with Plasmodium falciparum [2] turned out to be 1.6 µM; in the series with Plasmodium falciparum [3] it was 21 µM. In series [4], this compound yielded an HC50 of 1563 µM. In series [5], this compound registered a Cytotoxicity of 758 µM. Also, the Reversal in the series with Plasmodium falciparum [6] worked out at 25%. The logD in series [7] is 1. In addition, the pKa in [9] was 8.99.

For `CN(C)C=NC(=O)C1C2c3ccccc3C(c3ccccc32)C1C(=O)N=CN(C)C` (configuration not stated), in [1], the logP is 1.6. This compound showed an Accumulation coefficient with Plasmodium falciparum [11] of 25. The IC50 with Plasmodium falciparum [2] is 30 µM; in the series on Plasmodium falciparum [3] it was 33 µM. In addition, the concentration for 50% haemolysis (HC50) in series [4] was over 2000 µM. This compound also yielded a Cytotoxicity in series [5] of 820 µM. Moreover, the Reversal in the series with Plasmodium falciparum [6] stood at 0%. Further, the logD in [7] stood at 1.6.

`COC(=O)C1C2c3ccccc3C(c3ccccc32)C1C(=O)N(C)C` (configuration not stated): the lipophilicity (logP) in series [1] is 2.47. For the same compound, the figures for the IC50 in the series with Plasmodium falciparum [3] and in the series on Plasmodium falciparum [13] were 32 µM and “Antagonist”, respectively. In series [4], this compound had an HC50 of over 2000 µM. The Accumulation coefficient in the series with Plasmodium falciparum [12] came to 30. Further, in series [5], the Cytotoxicity is over 2000 µM. Moreover, in the series with Plasmodium falciparum [6], the Reversal came out at 0%. For the same compound, the log distribution coefficient (logD) in [7] amounted to 2.47. In addition, the pKa in [9] was -1.65.

As for `c1ccc2c(c1)C1c3ccccc3C2C2CNCC12` (configuration not stated), in [1], the logP was found to be 2.98. The IC50 was determined as 0.2 µM in the series with Plasmodium falciparum [2] and 10 µM in the series with Plasmodium falciparum [3]. In series [4], this compound showed an HC50 of over 2000 µM. Moreover, the Cytotoxicity in [5] is 1110 µM. Also, in the series on Plasmodium falciparum [6], the Reversal stood at 80%. In addition, the logD in [7] is 0. The compound further returned an Accumulation coefficient with Plasmodium falciparum [8] of 322. The pKa in series [9] worked out at 10.2.

Turning to `CN(C)CC1=CC2c3ccccc3C1c1ccccc12`, the logP in series [1] is 3.68. Besides, the values for the 50% inhibitory concentration (IC50) in the series on Plasmodium falciparum [2] and in the series on Plasmodium falciparum [3] were 0.5 µM and 4 µM, respectively. The same compound registered an HC50 in series [4] of 1630 µM. For the same compound, in series [5], the Cytotoxicity worked out at 1427 µM. Further, in the series on Plasmodium falciparum [6], the Reversal was 65%. Further, the pH-dependent lipophilicity (logD) in [7] was found to be 2.61. In the series with Plasmodium falciparum [8], this compound had an Accumulation coefficient of 53. In addition, in [9], the pKa was determined as 8.04.

In the case of `CN(C)C1CC2c3ccccc3C1c1ccccc12` (configuration not stated), the logP in series [1] came to 3.67. Besides, the IC50 in the series on Plasmodium falciparum [2] worked out at 0.8 µM; in the series on Plasmodium falciparum [3] it was 9.3 µM. Moreover, in series [4], the concentration for 50% haemolysis (HC50) is over 2000 µM. Moreover, the Cytotoxicity in series [5] was over 2000 µM. Further, the Reversal with Plasmodium falciparum [6] is listed as 60%. Also, the log distribution coefficient (logD) in series [7] amounted to 2. The Accumulation coefficient in the series with Plasmodium falciparum [8] is 219. The pKa in series [9] is 8.67.

Consider `NC(=O)C1C2c3ccccc3C(c3ccccc32)C1C(N)=O` (configuration not stated), for which the logP in series [1] amounted to 0.86. The IC50 in the series with Plasmodium falciparum [2] is 50 µM; in the series on Plasmodium falciparum [3], 44 µM. Further, in the series with Plasmodium falciparum [14], the Accumulation coefficient came out at 29. The compound also registered an HC50 in series [4] of over 2000 µM. This compound gave a Cytotoxicity in [5] of over 2000 µM. Further, the Reversal in the series on Plasmodium falciparum [6] is on record as 0%. In addition, in [7], the logD came to 0.86. In addition, the pKa in series [9] was -0.96.

Source of the values: ChEMBL document CHEMBL1135512 (J Med Chem, 2002).
